According to publication PMC10694493 (Cell Reports Methods, 2023):

Assay: B2LiVe 1D-1H amide-selective NMR, solution-to-membrane partitioning
Assay type: binding
Settings: POPC:POPG 9:1 LUV; 3 μM protein; pH 4.2
In short: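 Test protein held constant while POPC:POPG 9:1 LUV (reverse-phase evaporation, 40 mM stock, extruded through 1.2 μm filters) are titrated from 0 to 2 mM. Buffer: 20 mM HEPES-Na, 20 mM NaCl, 5% D2O, 25°C. 1D amide-selective HET-SOFAST 1H spectra at 800 MHz, PC9 120° pulse centred at 9.5 ppm. Fraction in solution is taken from the amide integral after subtracting the highest-lipid vesicle spectrum.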

B1: apo-Mb: apo-myoglobin, 16.9 kDa amphitropic protein, Sigma-Aldrich (protein, UniProt P68082 2-154, looked up)
Myoglobin: GLSDGEWQQVLNVWGKVEADIAGHGQEVLIRLFTGHPETLEKFDKFKHLKTEAEMKASEDLKKHGTVVLTALGGILKKKGHHEAELKPLAQSHATKHKIPIKYLEFISDAIIHVLHSKHPGDFGADAQGAMTKALELFRNDIAAKYKELGFQG
modifications: heme-free
  NMR signal remaining at the highest lipid concentration: completely disappears
